Results reported in ChEMBL document CHEMBL1817554, “Design of HIV-1 protease inhibitors with C3-substituted hexahydrocyclopentafuranyl urethanes as P2-ligands: synthesis, biological evaluation, and protein-ligand X-ray crystal structure” (J Med Chem, 2011).

Experiments:
[1] = test system: Human immunodeficiency virus 1; assay: Antiviral activity against multidrug-resistant Human immunodeficiency virus 1 MDR/G harboring protease L10I, V11I, T12E, I15 V, L19I, R41K, M46L, L63P, A71T, V82A, L90 M mutation infected in PHA-stimulated human PBMC assessed as inhibition of p24 Gag protein production; assay type: functional, organism-based
Summary of the method: (§1)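 PHA-stimulated PBMCs served as target cells, and inhibition of p24 Gag protein production was the end point. Fold change was taken against the wild-type HIV-1ERS104pre IC50. Each assay was run in duplicate or triplicate. Values are means (±1 standard deviation) from three independent experiments.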

[2] = test system: Human immunodeficiency virus 1; assay: Ratio of IC50 for Human immunodeficiency virus 1 MDR/B to IC50 for wild-type Human immunodeficiency virus 1 ERS104pre; assay type: functional
[3] = test system: Human immunodeficiency virus 1; assay: Antiviral activity against multidrug-resistant Human immunodeficiency virus 1 MDR/C harboring protease L10I, I15 V, K20R, L24I, M36I, M46L, I54V, I62 V, L63P, K70Q, V82A, L89 M mutation infected in PHA-stimulated human PBMC assessed as inhibition of p24 Gag protein production; assay type: functional, organism-based; summary of the method: as §1
[4] = test system: Human immunodeficiency virus 1; assay: Ratio of IC50 for Human immunodeficiency virus 1 MDR/TM to IC50 for wild-type Human immunodeficiency virus 1 ERS104pre; assay type: functional
[5] = test system: Human immunodeficiency virus 1; assay: Ratio of IC50 for Human immunodeficiency virus 1 MDR/C to IC50 for wild-type Human immunodeficiency virus 1 ERS104pre; assay type: functional
[6] = test system: Human immunodeficiency virus 1; assay: Antiviral activity against multidrug-resistant Human immunodeficiency virus 1 MDR/TM harboring protease L10I, K14R, R41K, M46L, I54V, L63P, A71V, V82A, L90M, I93L mutation infected in PHA-stimulated human PBMC assessed as inhibition of p24 Gag protein production; assay type: functional, organism-based; summary of the method: as §1
[7] = test system: Human immunodeficiency virus 1; assay: Antiviral activity against multidrug-resistant Human immunodeficiency virus 1 subtype B harboring protease L10I, L33I, M36I, M46I, F53L, K55R, I62 V, L63P, A71 V, G73S, V82A, L90M, I93L mutation infected in PHA-stimulated human PBMC assessed as inhibition of p24 Gag protein production; assay type: functional, organism-based; summary of the method: as §1
[8] = test system: Human immunodeficiency virus 1; assay: Ratio of IC50 for Human immunodeficiency virus 1 MDR/G to IC50 for wild-type Human immunodeficiency virus 1 ERS104pre; assay type: functional
Summary of the method: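 Antiviral IC50s measured against each multidrug-resistant clinical isolate and wild-type HIV-1ERS104pre in PHA-stimulated PBMCs as target cells, with inhibition of p24 Gag production as the end point. The fold change is the isolate IC50 divided by the wild-type IC50. Assays were run in duplicate or triplicate; values are means (±1 SD) of three independent experiments.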

[9] = test system: Human immunodeficiency virus 1; assay: Antiviral activity against Human immunodeficiency virus 1 LAI infected in human MT2 cells by MTT assay
[10] = test system: Human immunodeficiency virus 1; assay: Antiviral activity against wild type Human immunodeficiency virus 1 ERS104pre infected in PHA-stimulated human PBMC assessed as inhibition of p24 Gag protein production; assay type: functional, organism-based; summary of the method: as §1
[11] = target: Protease (Human immunodeficiency virus 1, UniProt Q9YQ12); assay: Inhibition of Human immunodeficiency virus 1 protease assessed as release of fluorescent N-terminal tripeptide using fluorogenic substrate by continuous fluorometric assay
Sequence of Protease (Q9YQ12 whole entry): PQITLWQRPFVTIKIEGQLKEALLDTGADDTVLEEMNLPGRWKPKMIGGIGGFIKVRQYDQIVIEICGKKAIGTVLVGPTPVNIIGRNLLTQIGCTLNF

SMILES	IC50 [9]	Ki [11]	other results
CC(C)CN(C[C@@H](O)[C@H](Cc1ccccc1)NC(=O)O[C@H]1CCOC1)S(=O)(=O)c1ccc(N)cc1			IC50 [1]: 380 nM; Ratio IC50 [2]: 31; IC50 [3]: 260 nM; Ratio IC50 [4]: 6; Ratio IC50 [5]: 9; IC50 [6]: 190 nM; IC50 [7]: 930 nM; Ratio IC50 [8]: 12
COc1ccc(S(=O)(=O)N(CC(C)C)C[C@@H](O)[C@H](Cc2ccccc2)NC(=O)O[C@@H]2C[C@@H]3[C@@H](O)CO[C@@H]3C2)cc1	2.9 nM		IC50 [1]: 4.5 nM; IC50 [10]: 2.9 nM; IC50 [3]: 22 nM; IC50 [6]: 3.1 nM; IC50 [7]: 29 nM
COc1ccc(S(=O)(=O)N(CC(C)C)C[C@@H](O)[C@H](Cc2ccccc2)NC(=O)O[C@@H]2C[C@@H]3C(=O)CO[C@@H]3C2)cc1	14 nM	0.95 nM	
COc1ccc(S(=O)(=O)N(CC(C)C)C[C@@H](O)[C@H](Cc2ccccc2)NC(=O)O[C@@H]2C[C@@H]3[C@H](O)CO[C@@H]3C2)cc1	7 nM	0.077 nM	IC50 [1]: 270 nM; IC50 [10]: 20 nM; IC50 [3]: > 1000 nM; IC50 [6]: 41 nM; IC50 [7]: > 1000 nM
CC(C)CN(C[C@@H](O)[C@H](Cc1ccccc1)NC(=O)O[C@@H]1C[C@@H]2[C@H](O)CO[C@@H]2C1)S(=O)(=O)c1ccc(N)cc1	25 nM	0.079 nM	
CC(C)CN(C[C@@H](O)[C@H](Cc1ccccc1)NC(=O)O[C@@H]1C[C@@H]2[C@H](O)CO[C@@H]2C1)S(=O)(=O)c1ccc(CO)cc1	19 nM	0.06 nM	
COc1ccc(S(=O)(=O)N(CC(C)C)C[C@@H](O)[C@H](Cc2ccccc2)NC(=O)O[C@@H]2C[C@@H]3[C@H](OC)CO[C@@H]3C2)cc1	37 nM	0.39 nM	
CC(C)CN(C[C@@H](O)[C@H](Cc1ccccc1)NC(=O)O[C@@H]1C[C@@H]2[C@@H](O)CO[C@@H]2C1)S(=O)(=O)c1ccc(N)cc1	36 nM	0.006 nM	
COc1ccc(S(=O)(=O)N(CC(C)C)C[C@@H](O)[C@H](Cc2ccccc2)NC(=O)O[C@@H]2C[C@@H]3[C@@H](OC)CO[C@@H]3C2)cc1	3.4 nM	0.006 nM	
COc1ccc(S(=O)(=O)N(CC(C)C)C[C@@H](O)[C@H](Cc2ccccc2)NC(=O)O[C@@H]2C[C@@H]3[C@H](C)CO[C@@H]3C2)cc1	25 nM	0.16 nM	
COc1ccc(S(=O)(=O)N(CC(C)C)C[C@@H](O)[C@H](Cc2ccccc2)NC(=O)O[C@@H]2C[C@@H]3[C@@H](C)CO[C@@H]3C2)cc1		0.017 nM	
COc1ccc(S(=O)(=O)N(CC(C)C)C[C@@H](O)[C@H](Cc2ccccc2)NC(=O)O[C@@H]2C[C@@H]3[C@H](N(C)C)CO[C@@H]3C2)cc1		12.5 nM	
